Results reported in PMC4982705 (Biochemical pharmacology, 2016).

What was measured:
Test in all cases: intrinsic fluorescence titration
Type in all cases: binding
[1] = target: SULT1B1-K266E/E275K heterodimer (Homo sapiens, UniProt O43704, E275K/K266E)
Summary of the method: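 His-tagged K266E and E275K SULT1B1 subunits were purified separately from E. coli, then co-incubated at normalized concentrations for 1 h on ice to form the heterodimer. 0.20 µM enzyme in 10 mM sodium phosphate pH 7.8, 10% glycerol, 150 mM NaCl. PAP added stepwise; intrinsic fluorescence (ex 282/em 338) averaged over 15 s after 15 s mixing. Kd from one-site hyperbolic fit; triplicate.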

[2] = target: SULT1B1 (hSULT1B1, wildtype) (Homo sapiens, UniProt O43704, E275K/H109Y)
Summary of the method: (§1)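 Ligand: PAP (cofactor product). Protein: N-terminal 6xHis human SULT1B1, expressed in E. coli BL21-DE3-RIL (IPTG, 20°C) and purified on Ni-NTA. 0.20 µM enzyme in 10 mM sodium phosphate pH 7.8, 10% glycerol, 150 mM NaCl. PAP titrated in; each step mixed 15 s, then intrinsic fluorescence (ex 282, em 338) read for 15 s. Kd from one-site hyperbolic fit; triplicate runs.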

[3] = target: SULT1B1 (hSULT1B1, wildtype) (Homo sapiens, UniProt O43704)
Summary of the method: as §1

[4] = target: SULT1B1 (hSULT1B1, wildtype) (Homo sapiens, UniProt O43704, E275K)
Summary of the method: as §1

[5] = target: SULT1B1 (hSULT1B1, wildtype) (Homo sapiens, UniProt O43704, K266E)
SULT1B1 (hSULT1B1, wildtype) (Homo sapiens, UniProt O43704, K266E), sequence (O43704 whole entry K266E): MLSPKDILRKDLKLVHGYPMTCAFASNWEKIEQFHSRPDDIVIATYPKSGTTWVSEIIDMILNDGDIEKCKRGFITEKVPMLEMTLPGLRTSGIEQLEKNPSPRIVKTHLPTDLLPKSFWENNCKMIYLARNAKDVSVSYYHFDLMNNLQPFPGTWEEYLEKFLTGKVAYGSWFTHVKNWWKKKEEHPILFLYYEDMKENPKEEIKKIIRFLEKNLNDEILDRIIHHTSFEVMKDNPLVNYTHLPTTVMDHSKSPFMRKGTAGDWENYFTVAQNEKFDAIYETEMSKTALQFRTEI

SULT1B1 (hSULT1B1, wildtype) (Homo sapiens, UniProt O43704, E275K/H109Y), sequence (O43704 whole entry H109Y/E275K): as the sequence (O43704 whole entry K266E) above, with H109Y, E266K, E275K counted along it
SULT1B1-K266E/E275K heterodimer, sequence (O43704 whole entry K266E): as the sequence (O43704 whole entry K266E) above
SULT1B1-K266E/E275K heterodimer, sequence (O43704 whole entry E275K): as the sequence (O43704 whole entry K266E) above, with E266K, E275K counted along it
SULT1B1 (hSULT1B1, wildtype) (Homo sapiens, UniProt O43704), sequence (O43704 whole entry): as the sequence (O43704 whole entry K266E) above, with E266K counted along it
SULT1B1 (hSULT1B1, wildtype) (Homo sapiens, UniProt O43704, E275K), sequence (O43704 whole entry E275K): as the sequence (O43704 whole entry K266E) above, with E266K, E275K counted along it

Kd [1]: 180 ± 6 nM
Kd [2]: 668 ± 31 nM
Kd [3]: 106 ± 9 nM
Kd [4]: 80 ± 9 nM
Kd [5]: 1470 nM
Structure (SMILES): Nc1ncnc2c1ncn2[C@@H]1O[C@H](COP(=O)(O)O)[C@@H](OP(=O)(O)O)[C@H]1O [PAP, 3′,5′-diphosphoadenosine]
